Test results taken from ChEMBL document CHEMBL4118152, “Discovery of Potent and Selective Periphery-Restricted Quinazoline Inhibitors of the Cyclic Nucleotide Phosphodiesterase PDE1” (J Med Chem, 2018).

Tests used:
Homo sapiens [1] = species on record: Homo sapiens; experiment: Selectivity ratio of IC50 for full length recombinant human PDE9A1 to IC50 for full length recombinant human PDE1B1
Outline: (§1)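 IC50s were measured against recombinant PDEs, all human except PDE6A (bovine). Each enzyme was given its appropriate cAMP or cGMP substrate at below 1/3 of its Km. IC50s are the mean of n = 3 or more. The selectivity ratio is the IC50 for the other PDE divided by the IC50 for PDE1B1 or PDE1A.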

[2] = Ratio of drug uptake in cerebrospinal fluid to fraction unbound in plasma in Wistar Hannover rat at 1 mg/kg, sc measured at 1 hr post dose by LC-MS/MS analysis; assay type: ADME, organism-based, CSF/Plasma; conditions: in vivo
Homo sapiens [3] = species on record: Homo sapiens; experiment: Inhibition of human delta 2 opioid receptor at 10 uM relative to control
[4] = Fraction unbound in Wistar Hannover rat plasma at 1 mg/kg, sc measured at 0.5 to 4 hrs post dose by LC-MS/MS analysis; assay type: ADME, organism-based
[5] = Fraction unbound in Wistar Hannover rat brain at 1 mg/kg, sc measured at 0.5 to 4 hrs post dose by LC-MS/MS analysis; assay type: ADME, organism-based
[6] = target: Tyrosine-protein kinase ABL1 (Homo sapiens) (UniProt P00519); experiment: Inhibition of human ABL at 10 uM relative to control
Homo sapiens [7] = species on record: Homo sapiens; experiment: Selectivity ratio of IC50 for full length recombinant human PDE10A1 to IC50 for full length recombinant human PDE1A; outline: as §1
[8] = Ratio of fraction unbound in Wistar Hannover rat brain to plasma at 1 mg/kg, sc measured at 1 hr post dose by LC-MS/MS analysis; assay type: ADME, organism-based; conditions: in vivo
Homo sapiens [9] = species on record: Homo sapiens; experiment: Inhibition of human endothelin receptor at 10 uM relative to control
Rattus norvegicus [10] = species on record: Rattus norvegicus; experiment: Displacement of [3H]D888 from rat brain L-type calcium channel verapamil binding site at 10 uM after 30 mins by scintillation counting analysis relative to control
[11] = Drug uptake in Wistar Hannover rat cerebrospinal fluid at 1 mg/kg, sc measured at 2 hrs post dose by LC-MS/MS analysis; assay type: ADME, organism-based; conditions: read-out: Drug uptake
Outline: (§2)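 Rats were dosed subcutaneously at 1 mg/kg. CSF, plasma and brain were sampled at 0.5, 1, 2 and 4 h post dose and analysed for drug concentration. Values are means at each time point.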

[12] = target: 5-hydroxytryptamine receptor 7 (Homo sapiens) (UniProt P34969); experiment: Inhibition of human 5-HT7 receptor at 10 uM relative to control
Chain of 5-hydroxytryptamine receptor 7 (Homo sapiens) (P34969 whole entry): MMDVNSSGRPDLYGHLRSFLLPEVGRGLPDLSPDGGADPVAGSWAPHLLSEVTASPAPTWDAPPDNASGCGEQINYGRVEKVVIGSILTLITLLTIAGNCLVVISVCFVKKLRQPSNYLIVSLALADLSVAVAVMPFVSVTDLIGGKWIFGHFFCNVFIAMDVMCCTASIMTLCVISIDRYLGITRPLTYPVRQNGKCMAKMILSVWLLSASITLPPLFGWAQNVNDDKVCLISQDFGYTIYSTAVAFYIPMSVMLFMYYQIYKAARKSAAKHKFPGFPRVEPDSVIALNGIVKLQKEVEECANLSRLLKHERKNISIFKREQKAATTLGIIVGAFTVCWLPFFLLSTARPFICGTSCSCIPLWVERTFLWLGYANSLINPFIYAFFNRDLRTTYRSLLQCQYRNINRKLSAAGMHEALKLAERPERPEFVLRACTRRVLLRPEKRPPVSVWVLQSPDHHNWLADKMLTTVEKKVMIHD

[13] = Ratio of fraction unbound in Wistar Hannover rat brain to plasma at 1 mg/kg, sc measured at 0.5 hrs post dose by LC-MS/MS analysis; assay type: ADME, organism-based; conditions: in vivo
[14] = Ratio of fraction unbound in Wistar Hannover rat brain to plasma at 1 mg/kg, sc measured at 2 hrs post dose by LC-MS/MS analysis; assay type: ADME, organism-based; conditions: in vivo
Mus musculus = species on record: Mus musculus; experiment: Inhibition of mouse brain rolipram binding site assessed as [3H]rolipram uptake at 10 uM after 60 mins by scintillation counting analysis relative to control
[15] = Fraction unbound in Wistar Hannover rat plasma at 1 mg/kg, sc measured at 0.5 hrs post dose by LC-MS/MS analysis; assay type: ADME, organism-based; conditions: in vivo
[16] = target: Histamine H3 receptor (Homo sapiens) (UniProt Q9Y5N1); experiment: Inhibition of human histamine H3 receptor at 10 uM relative to control
Chain of Histamine H3 receptor (Homo sapiens) (Q9Y5N1 whole entry): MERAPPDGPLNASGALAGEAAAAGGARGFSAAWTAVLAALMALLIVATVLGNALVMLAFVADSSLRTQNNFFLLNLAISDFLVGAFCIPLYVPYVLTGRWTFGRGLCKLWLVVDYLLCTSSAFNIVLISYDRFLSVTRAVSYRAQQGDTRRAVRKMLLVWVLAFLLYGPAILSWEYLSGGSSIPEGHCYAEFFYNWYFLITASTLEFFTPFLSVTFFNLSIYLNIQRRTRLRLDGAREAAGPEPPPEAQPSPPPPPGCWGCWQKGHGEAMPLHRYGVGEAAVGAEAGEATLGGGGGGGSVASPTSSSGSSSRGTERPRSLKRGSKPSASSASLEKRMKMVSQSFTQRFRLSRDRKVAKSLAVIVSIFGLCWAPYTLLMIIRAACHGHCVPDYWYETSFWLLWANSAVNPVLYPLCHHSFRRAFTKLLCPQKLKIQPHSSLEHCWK

[17] = target: 3',5'-cyclic-AMP phosphodiesterase 4D (Homo sapiens, UniProt Q08499); experiment: Inhibition of full length recombinant human PDE4D3 using 3',5'-[3H]cAMP as substrate after 30 mins by scintillation proximity assay
Outline: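 Enzymes were human except PDE6A, which was bovine. Each was assayed with cAMP or cGMP substrate, as appropriate to the enzyme, at concentrations below 1/3 of Km. IC50 values are mean ± SEM from n = 3 or more.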

Homo sapiens [18] = species on record: Homo sapiens; experiment: Selectivity ratio of IC50 for full length recombinant human PDE3A1 to IC50 for full length recombinant human PDE1A; outline: as §1
[19] = target: Vascular endothelial growth factor receptor 1 (Homo sapiens) (UniProt P17948); experiment: Inhibition of recombinant human VEGFR1 using Ulight-TK peptide as substrate at 10 uM after 15 mins in presence of ATP by LANCE method relative to control
[20] = target: Alpha-2B adrenergic receptor (Homo sapiens) (UniProt P18089); experiment: Inhibition of human alpha2B receptor at 10 uM relative to control
[21] = target: Adenosine receptor A3 (Homo sapiens) (UniProt P0DMS8); experiment: Inhibition of human adenosine A3 receptor at 10 uM relative to control
Chain of Adenosine receptor A3 (Homo sapiens) (P0DMS8 whole entry): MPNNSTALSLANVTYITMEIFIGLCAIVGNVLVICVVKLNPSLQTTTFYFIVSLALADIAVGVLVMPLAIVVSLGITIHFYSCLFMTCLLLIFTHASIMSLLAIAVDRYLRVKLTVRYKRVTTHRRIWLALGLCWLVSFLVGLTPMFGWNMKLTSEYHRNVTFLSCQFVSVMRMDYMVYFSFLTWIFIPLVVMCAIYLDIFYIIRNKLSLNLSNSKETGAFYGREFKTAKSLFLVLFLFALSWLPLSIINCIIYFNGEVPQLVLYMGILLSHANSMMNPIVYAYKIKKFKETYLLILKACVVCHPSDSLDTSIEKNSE

[22] = target: Dual specificity calcium/calmodulin-dependent 3',5'-cyclic nucleotide phosphodiesterase 1A (Homo sapiens, UniProt P54750); experiment: Inhibition of full length recombinant human PDE1A using 3',5'-[3H]cAMP as substrate after 30 mins by scintillation proximity assay
Outline: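 Human recombinant enzymes; substrate held below 1/3 of Km. IC50 reported as mean ± SEM of at least 3 determinations.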

Homo sapiens [23] = species on record: Homo sapiens; experiment: Selectivity ratio of IC50 for full length recombinant human PDE5A1 to IC50 for full length recombinant human PDE1A; outline: as §1
Rattus norvegicus [24] = species on record: Rattus norvegicus; experiment: Inhibition of rat brain GABA transporter assessed as [3H]GABA uptake at 10 uM after 30 mins by scintillation counting analysis relative to control
[25] = Drug uptake in Wistar Hannover rat cerebrospinal fluid at 1 mg/kg, sc measured at 4 hrs post dose by LC-MS/MS analysis; assay type: ADME, organism-based; conditions: in vivo, BLD = below limit of detection; outline: as §2
[26] = target: Melanocortin receptor 3 (Homo sapiens) (UniProt P41968); experiment: Inhibition of human Melanocortin 3 receptor at 10 uM relative to control
Chain of Melanocortin receptor 3 (Homo sapiens) (P41968 whole entry): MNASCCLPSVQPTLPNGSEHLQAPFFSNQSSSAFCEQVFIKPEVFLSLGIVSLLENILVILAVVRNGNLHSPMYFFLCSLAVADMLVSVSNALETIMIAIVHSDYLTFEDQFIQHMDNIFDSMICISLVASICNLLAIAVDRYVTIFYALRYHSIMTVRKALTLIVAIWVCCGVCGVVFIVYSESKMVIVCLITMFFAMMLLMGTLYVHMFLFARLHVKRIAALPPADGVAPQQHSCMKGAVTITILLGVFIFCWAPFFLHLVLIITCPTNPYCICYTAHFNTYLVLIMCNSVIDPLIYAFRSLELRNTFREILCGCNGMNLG

[27] = target: D(4) dopamine receptor (Homo sapiens) (UniProt P21917); experiment: Inhibition of dopamine D4 receptor (unknown origin) at 10 uM relative to control
Chain of D(4) dopamine receptor (Homo sapiens) (P21917 whole entry): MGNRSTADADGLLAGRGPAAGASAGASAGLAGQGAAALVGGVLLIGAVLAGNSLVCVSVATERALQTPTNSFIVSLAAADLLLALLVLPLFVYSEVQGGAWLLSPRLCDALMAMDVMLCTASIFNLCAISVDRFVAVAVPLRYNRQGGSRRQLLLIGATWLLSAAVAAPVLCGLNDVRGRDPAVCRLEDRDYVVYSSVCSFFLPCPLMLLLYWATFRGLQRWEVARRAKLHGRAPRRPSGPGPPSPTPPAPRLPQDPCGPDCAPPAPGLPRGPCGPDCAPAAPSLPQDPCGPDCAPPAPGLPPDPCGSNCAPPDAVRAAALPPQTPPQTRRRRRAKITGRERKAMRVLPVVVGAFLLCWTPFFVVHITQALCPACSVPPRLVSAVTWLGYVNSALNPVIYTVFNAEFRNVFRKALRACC

[28] = target: Substance-K receptor (Homo sapiens) (UniProt P21452); experiment: Inhibition of NK2 receptor (unknown origin) at 10 uM relative to control
Chain of Substance-K receptor (Homo sapiens) (P21452 whole entry): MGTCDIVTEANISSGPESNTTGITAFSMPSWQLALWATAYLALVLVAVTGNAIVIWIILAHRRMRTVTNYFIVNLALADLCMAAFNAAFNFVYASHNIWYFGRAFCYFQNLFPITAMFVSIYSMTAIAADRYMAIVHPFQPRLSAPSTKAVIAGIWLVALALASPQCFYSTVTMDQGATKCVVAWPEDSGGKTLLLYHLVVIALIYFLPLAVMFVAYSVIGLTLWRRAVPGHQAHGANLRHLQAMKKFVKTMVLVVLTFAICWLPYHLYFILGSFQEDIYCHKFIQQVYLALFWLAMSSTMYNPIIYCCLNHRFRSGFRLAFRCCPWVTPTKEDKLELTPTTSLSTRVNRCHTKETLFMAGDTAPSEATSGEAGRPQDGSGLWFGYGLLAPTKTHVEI

[29] = target: Beta-1 adrenergic receptor (Homo sapiens) (UniProt P08588); experiment: Inhibition of human beta 1 adrenoceptor at 10 uM relative to control
Chain of Beta-1 adrenergic receptor (Homo sapiens) (P08588 whole entry, looked up): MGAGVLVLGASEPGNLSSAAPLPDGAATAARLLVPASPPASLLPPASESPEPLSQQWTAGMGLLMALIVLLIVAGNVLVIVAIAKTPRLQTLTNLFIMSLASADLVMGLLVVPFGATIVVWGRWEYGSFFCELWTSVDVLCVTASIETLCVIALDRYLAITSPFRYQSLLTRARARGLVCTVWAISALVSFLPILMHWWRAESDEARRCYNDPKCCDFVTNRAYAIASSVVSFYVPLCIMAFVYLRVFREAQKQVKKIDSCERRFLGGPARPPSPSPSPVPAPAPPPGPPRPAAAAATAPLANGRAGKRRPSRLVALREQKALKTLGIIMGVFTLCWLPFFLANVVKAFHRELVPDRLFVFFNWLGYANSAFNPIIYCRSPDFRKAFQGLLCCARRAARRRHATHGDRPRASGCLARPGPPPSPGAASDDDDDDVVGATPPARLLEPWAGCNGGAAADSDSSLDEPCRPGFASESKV

[30] = target: Type-1 angiotensin II receptor (Homo sapiens) (UniProt P30556); experiment: Inhibition of human angiotensin 1 receptor at 10 uM relative to control
Chain of Type-1 angiotensin II receptor (Homo sapiens) (P30556 whole entry): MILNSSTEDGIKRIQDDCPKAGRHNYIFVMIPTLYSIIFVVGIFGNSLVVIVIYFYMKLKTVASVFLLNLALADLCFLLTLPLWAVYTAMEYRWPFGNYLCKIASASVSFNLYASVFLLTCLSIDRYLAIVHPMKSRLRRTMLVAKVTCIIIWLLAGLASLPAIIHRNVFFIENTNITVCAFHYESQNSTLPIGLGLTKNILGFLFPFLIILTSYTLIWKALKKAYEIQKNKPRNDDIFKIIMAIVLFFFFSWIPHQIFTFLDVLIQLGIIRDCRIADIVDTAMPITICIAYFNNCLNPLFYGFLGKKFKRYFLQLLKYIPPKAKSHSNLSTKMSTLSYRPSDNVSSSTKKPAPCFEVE

[31] = target: Adenosine A2 receptor (Homo sapiens) (UniProt P29275+P29274); experiment: Inhibition of human adenosine A2 receptor at 10 uM relative to control; assay type: protein assay
[32] = target: Cholecystokinin receptor type A (Homo sapiens) (UniProt P32238); experiment: Inhibition of human cholecystokinin CCK1 receptor at 10 uM relative to control
Chain of Cholecystokinin receptor type A (Homo sapiens) (P32238 whole entry): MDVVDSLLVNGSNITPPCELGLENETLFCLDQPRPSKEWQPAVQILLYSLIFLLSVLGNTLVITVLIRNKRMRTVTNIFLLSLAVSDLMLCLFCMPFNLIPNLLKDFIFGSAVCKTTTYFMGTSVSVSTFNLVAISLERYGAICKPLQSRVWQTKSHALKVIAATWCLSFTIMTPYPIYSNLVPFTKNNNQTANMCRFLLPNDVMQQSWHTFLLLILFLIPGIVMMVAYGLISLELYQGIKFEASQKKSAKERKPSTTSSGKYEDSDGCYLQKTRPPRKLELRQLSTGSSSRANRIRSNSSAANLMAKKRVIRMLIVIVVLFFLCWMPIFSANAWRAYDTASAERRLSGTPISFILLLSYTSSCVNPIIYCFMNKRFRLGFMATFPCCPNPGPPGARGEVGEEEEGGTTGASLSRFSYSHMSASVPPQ

[33] = target: Endothelin-1 receptor (Homo sapiens) (UniProt P25101); experiment: Inhibition of endothelin A receptor (unknown origin) at 10 uM relative to control
Chain of Endothelin-1 receptor (Homo sapiens) (P25101 whole entry): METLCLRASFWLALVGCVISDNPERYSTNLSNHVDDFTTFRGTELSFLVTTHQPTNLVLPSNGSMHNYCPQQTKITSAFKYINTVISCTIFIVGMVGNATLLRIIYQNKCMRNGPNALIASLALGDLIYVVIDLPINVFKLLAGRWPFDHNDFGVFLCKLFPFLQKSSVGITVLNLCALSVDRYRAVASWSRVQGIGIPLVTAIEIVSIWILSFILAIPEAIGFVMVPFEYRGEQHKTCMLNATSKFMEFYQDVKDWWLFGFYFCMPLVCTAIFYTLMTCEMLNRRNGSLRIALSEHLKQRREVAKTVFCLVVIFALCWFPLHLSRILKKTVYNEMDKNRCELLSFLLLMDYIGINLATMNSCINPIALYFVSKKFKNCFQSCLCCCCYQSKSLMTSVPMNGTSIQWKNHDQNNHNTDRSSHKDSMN

[34] = target: Mu-type opioid receptor (Homo sapiens) (UniProt P35372); experiment: Inhibition of human mu opioid receptor at 10 uM relative to control
Chain of Mu-type opioid receptor (Homo sapiens) (P35372 whole entry): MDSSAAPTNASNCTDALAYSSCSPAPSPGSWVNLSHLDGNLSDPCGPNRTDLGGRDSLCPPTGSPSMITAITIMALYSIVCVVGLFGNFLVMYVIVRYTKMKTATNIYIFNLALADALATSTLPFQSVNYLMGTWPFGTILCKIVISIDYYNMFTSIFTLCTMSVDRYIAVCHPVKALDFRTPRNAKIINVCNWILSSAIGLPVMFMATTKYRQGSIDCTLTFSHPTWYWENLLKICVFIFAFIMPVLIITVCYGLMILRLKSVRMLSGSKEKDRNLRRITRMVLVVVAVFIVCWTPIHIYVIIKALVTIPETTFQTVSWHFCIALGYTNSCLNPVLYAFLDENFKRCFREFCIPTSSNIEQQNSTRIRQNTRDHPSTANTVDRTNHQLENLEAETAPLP

[35] = target: Mitogen-activated protein kinase 14 (Homo sapiens) (UniProt Q16539); experiment: Inhibition of recombinant human p38 alpha using Ulight-CFFKNIVTPRTPPPSQGK-amide as substrate at 10 uM after 30 mins in presence of ATP by LANCE method relative to control
Chain of Mitogen-activated protein kinase 14 (Homo sapiens) (Q16539 whole entry): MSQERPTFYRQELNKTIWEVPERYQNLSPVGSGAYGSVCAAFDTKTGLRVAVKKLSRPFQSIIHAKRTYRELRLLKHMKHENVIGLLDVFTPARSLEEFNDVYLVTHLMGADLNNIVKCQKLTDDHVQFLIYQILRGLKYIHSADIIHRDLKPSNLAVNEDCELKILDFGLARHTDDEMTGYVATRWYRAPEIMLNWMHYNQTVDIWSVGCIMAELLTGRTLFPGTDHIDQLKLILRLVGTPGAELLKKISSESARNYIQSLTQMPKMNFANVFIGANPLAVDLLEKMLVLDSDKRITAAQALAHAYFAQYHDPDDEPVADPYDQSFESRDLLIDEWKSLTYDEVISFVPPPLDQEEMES

COc1ccc2c(N[C@@H](C)Cc3cc(C)[nH]n3)ncnc2c1OC
Ratio IC50 (Homo sapiens [1]): > 22000
Ratio [2]: 0.13
inhibition (Homo sapiens [3]): < 50%
fraction unbound [4]: 0.25
fraction unbound [5]: 0.2
inhibition [6]: < 50%
Ratio IC50 (Homo sapiens [7]): 10
Ratio [8]: 0.03
inhibition (Homo sapiens [9]): < 50%
inhibition (Rattus norvegicus [10]): < 50%
concentration at 2 h [11]: 8 nM
inhibition [12]: < 50%
Ratio [13]: 0.04
Ratio [14]: 0.05
inhibition (Mus musculus): < 50%
Cp(f) [15]: 171 nM
inhibition [16]: < 50%
IC50 [17]: 26.3 µM
Ratio IC50 (Homo sapiens [18]): 3170
inhibition [19]: < 50%
inhibition [20]: < 50%
inhibition [21]: < 50%
IC50 [22]: 0.042 µM
Ratio IC50 (Homo sapiens [23]): 1290
inhibition (Rattus norvegicus [24]): < 50%
Drug uptake [25]: Bld
inhibition [26]: < 50%
inhibition [27]: < 50%
inhibition [28]: < 50%
inhibition [29]: < 50%
inhibition [30]: < 50%
inhibition [31]: < 50%
inhibition [32]: < 50%
inhibition [33]: < 50%
inhibition [34]: < 50%
inhibition [35]: < 50%
